The source of these data is PMC7856085 (Archives of biochemistry and biophysics, 2020).

For assay [1], the target named is GSALDH activity of SmPutA (Sinorhizobium meliloti, UniProt F7X6I3). The assay can be described thus: GSALDH activity measurements. The format is biochemical. The conditions noted are these: for Ki / α: P5C variable substrate.
The next assay has as its system SmPutA. Nature of the assay: Fluorescence-based thermal shift assay. The format is binding, Sinorhizobium meliloti. The conditions noted are these: compound at 62.5 mM; ligand-free SmPutA T1/2 40.2 °C.
Assay [2] deals with GSALDH active site of SmPutA. The assay can be described thus: Co-crystallization / electron density in the GSALDH active site. The settings on record: co-crystallization at 50 mM. The arrangement: species or system Sinorhizobium meliloti. The essentials: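 Recombinant SmPutA (expressed in E. coli) at 6 mg/mL in 50 mM Tris pH 8.0, 50 mM NaCl, 5% glycerol, 0.5 mM TCEP. Sitting-drop co-crystallization at 13 °C against 19% PEG-3350, 0.2 M ammonium sulfate, 0.1 M MgCl2, 0.1 M HEPES pH 8.0, 0.1 M sodium formate. Ligand at 50 mM, with or without 10 mM NAD+. Cryoprotected with added 15% PEG-200. Ligand density checked with polder omit maps.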

For another assay, the target named is mammalian GSALDH. The settings on record: competitive with P5C; cited from earlier work.
The mark [3] stands for this setting: Competitive model, NAD+ fixed at 0.2 mM.
Where [4] appears, read: Mixed model, NAD+ fixed at 0.2 mM.
Setting [5] is: Uncompetitive model, NAD+ fixed at 0.2 mM.

On to `O=C(O)[C@H]1C[C@@H](O)CN1` [CHDP, cis-4-hydroxy-D-proline], for which, in assay [1] (setting [3]), the affinity corresponds to a Ki of 8 mM. In assay [1] (setting [4]), affinity was put at a Ki of 25 mM and the α is recorded as 0.9 ± 0.5. Moreover, the “ΔT1/2 (increase of midpoint of stability curve)” value in the assay on SmPutA turned out to be 4.0 °C.
For `O=C(O)[C@@H]1C[C@H](O)CN1` [CHLP, cis-4-hydroxy-L-proline], the “Inhibition of the GSALDH activity of SmPutA” value in assay [1] (fit to competitive model, L-P5C variable substrate, NAD+ fixed) is “does not inhibit”. The “ΔT1/2 (increase of midpoint of stability curve)” value in the assay on SmPutA came to 2.1 °C. Further, the “Binding to GSALDH site (electron density)” value in assay [2] was “does not bind GSALDH”.
Turning to `O=C(O)[C@H]1CCCN1` [D-Pro, D-proline], the values for the inhibitory constant (Ki) in assay [1] (setting [3]) and in assay [1] (setting [5]) were 1.5 ± 0.5 mM and 4.5 ± 0.2 mM, respectively.
In the case of `O=C(O)C1CCC=N1` [L-P5C, Δ^1-pyrroline-5-carboxylate], the Km (usually the concentration of substrate that gives half-maximal velocity) in assay [1] (substrate of GSALDH activity of SmPutA, NAD+ fixed at 0.2 mM) was 300 ± 100 µM.
For the compound `O=C(O)[C@@H]1CCCN1` [L-Pro, L-proline], the inhibition constant Ki (in general, the dissociation constant of the complex between target and ligand, obtained from inhibition or displacement) in assay [1] (setting [3]) was 11 mM; in assay [1] (setting [5]), 19 mM; on mammalian GSALDH, 3 mM.
`O=C(O)[C@H]1C[C@H](O)CN1` [THDP, trans-4-hydroxy-D-proline] came in with a Ki in assay [1] (setting [3]) of 4.5 ± 0.5 mM. Moreover, in assay [1] (setting [4]), the affinity, expressed as Ki, was 10 mM and the α amounted to 1.6 ± 0.4. Besides, the “ΔT1/2 (increase of midpoint of stability curve)” value in the assay with SmPutA stood at 5.6 °C.
The like results for `O=C(O)[C@@H]1C[C@@H](O)CN1` [THLP, trans-4-hydroxy-L-proline] were, in that order, 7 mM, 27 mM, 0.6 ± 0.1 and 2.9 °C.
